Measurements as given in ChEMBL document CHEMBL1146466, “Immunomodulatory constituents from an Ascomycete, Chaetomium seminudum” (J Nat Prod, 2004).
Converted amounts (≈) assume the structure as drawn.

Tests used:
[1] = Immunosuppressive activity in BALB/c mouse splenic B lymphocytes assessed as inhibition of LPS-induced cell proliferation after 72 hrs by MTT assay; assay type: functional, cell-based
How it was run: (§1)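 Splenocytes from three male BALB/c mice (7-11 weeks) at 8.0 × 10^6 cells/mL in FBS/RPMI, stimulated with LPS (B cells) or Con A (T cells) at 70% of the optimum dose from a dose-response curve. Samples were dissolved in 1.0% EtOH/medium and incubated 72 h at 37 °C in 5% CO2. MTT (5.0 mg/mL stock) was added for 4 h, formazan extracted into DMSO, and A570/630 read. Proliferation was expressed as % of no-sample control, in triplicate. IC50 came from a 7-concentration curve.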

[2] = Immunosuppressive activity in BALB/c mouse splenic T lymphocytes assessed as inhibition of Con A-induced cell proliferation after 72 hrs by MTT assay; assay type: functional, cell-based; how it was run: as §1

Row | SMILES | IC50 [1] [ng/mL] | IC50 [2] [ng/mL]
1 | Cn1cnc([N+](=O)[O-])c1Sc1ncnc2[nH]cnc12 [AZATHIOPRINE] | 2700 (≈ 9740 nM) | 2700 (≈ 9740 nM)
2 | CN1C(=O)[C@]2(Cc3cn([C@]45C[C@@]67SS[C@@](CO)(C(=O)N6[C@H]4Nc4ccccc45)N(C)C7=O)c4ccccc34)SS[C@@]1(CO)C(=O)N2C [CHETOMIN] | 90 (≈ 127 nM) | 170 (≈ 239 nM)
3 | CN1C(=O)[C@]2(Cc3cn([C@]45C[C@@]67SSS[C@@](CO)(C(=O)N6[C@H]4Nc4ccccc45)N(C)C7=O)c4ccccc34)SS[C@@]1(CO)C(=O)N2C [CHETOSEMINUDIN A] | 130 (≈ 175 nM) | 180 (≈ 242 nM)
4 | CS[C@]1(Cc2c[nH]c3ccccc23)NC(=O)[C@](CO)(SC)N(C)C1=O [CHETOSEMINUDIN B] | – | 24000 (≈ 63200 nM)
5 | CS[C@]1(CO)NC(=O)[C@](Cc2c[nH]c3ccccc23)(SC)NC1=O [CHETOSEMINUDIN C] | – | > 50000
6 | C=CC[C@@H]1/C=C(\C)C[C@H](C)C[C@H](OC)[C@H]2O[C@@](O)(C(=O)C(=O)N3CCCC[C@H]3C(=O)O[C@H](/C(C)=C/[C@@H]3CC[C@@H](O)[C@H](OC)C3)[C@H](C)[C@@H](O)CC1=O)[C@H](C)C[C@@H]2OC [TACROLIMUS ANHYDROUS] | 1.6 (≈ 1.99 nM) | 0.015 (≈ 0.0187 nM)
